Screening data (PubChem BioAssay)
The list is not random: actives were taken first. Their share in the collection is about 9.2%.
bCat KO growth: beta-catenin-lacking colon tumor cell growth suppression. hit rate 1.5% among 140,000. viability, % at 10 µM. HCT116 beta-catenin knockout viability, CellTiter-Glo, 60 h; active compounds read low. AID 818;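 active = viability at or under a set limit, the compound median less 4 SD, cut at about 6% in these data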;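 also: 0% = Hyamine 1622 control at 20 µM and 100% = untreated cell control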
PTEN del growth: growth suppressors of cells with PTEN tumor suppressor deletion; HCT116 PTEN-null viability, CellTiter-Glo, 60 h; active compounds read low; viability, % at 10 µM; hit rate 1.2% among 140,000; AID 827;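 active = viability at or below a set limit, 4 SD under the median of all tested compounds, cut at about 3.7% in these data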;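 also: PTEN knockout HCT116 line with beta catenin targeted HCT116 as companion control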
Autophagy mod: autophagy modulation, high-content screen; AID 463193; MEF GFP-LC3 puncta imaging; test concentration mostly 10 µM; calls only at 10 µM (by protocol); hit rate 0.98% among 190,000;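 active = percentage of spot-positive cells more than 3 SD above its plate mean, without a fluorescence outlier flag or 80% toxicity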;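 also: spot-positive cell cutoff set from DMSO-treated cells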
Lmaj promast: reduces viability of Leishmania major promastigotes; resazurin fluorescence viability; inhibition, % at 10 µM; hit rate 9% among 200,000; in the data active = inhibition above about 50%;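 also: promastigotes grown with compound for 44 hours at 28 °C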
Dynein cargo inh: dynein cargo transport inhibition; 3617.4 mouse cells, GR-EGFP nuclear translocation imaging; test concentration mostly 20 µM; stimulated with dexamethasone, 1 µM; active compounds read low; z-score, hits read low; hit rate 0.47% among 220,000; AID 1381;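 active = plate z-score of nuclear minus cytoplasmic receptor signal below a set negative limit, without overly bright fluorescence or cell loss, cut at about -3.5 in these data, passing the limit was not always enough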;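 also: z-score of nuclear minus cytoplasmic ring GR-EGFP intensity difference per well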
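medium = tetracycline-free induction medium containing charcoal-stripped FBS | also added = 1.0 µM final dexamethasone stimulus | schedule = 48 h induction, 1 h compound, 30 min dex at 37 °C | technique = fixed, Hoechst-stained cells imaged at 10x for EGFP | measure = GR-EGFP nuclear translocation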
The depositor's hits bear a star; i = inactive; · = no result shown; + = active, no number.

SMILES	bCat KO growth	PTEN del growth	Autophagy mod	Lmaj promast	Dynein cargo inh
COC(=O)[C@@H]1CC[C@H](C)[C@@H](c2ccc(C)cc2)N1C(=O)c1ccc(/C=N/OC[C@@H](O)[C@H]2O[C@@H]3OC(C)(C)O[C@@H]3[C@H]2O)cc1	81	84	i	33	0.52
COc1ccc(/C=C/C(=O)c2ccc[nH]2)c(OC)c1OC	83	89	i	0	-0.75
CN(C)/N=C/C=C1\CCC/C(=C\c2ccc(F)c(F)c2)C1=O	·	·	+	97*	-3
COCCNC(=S)N1CCC(C(=O)c2ccc3c(c2)OCCO3)CC1	·	·	i	0	0.1
CCCCCCCC(=O)Nc1ccc(C(=O)N/N=C/c2cccc([N+](=O)[O-])c2)cc1	1.5*	1.7*	+	-3	-0.72
COc1cccc(C(=O)C2CCCN(Cc3cccc(-n4cccn4)c3)C2)c1 (stereo not given)	·	·	·	·	-0.42
CCn1c(SCC(=O)Nc2ccc3c(c2)OCCO3)nnc1-c1ccco1	99	99	i	0	-0.6
Cc1c(Cl)cccc1NC(=S)N1CCN(Cc2ccccc2)CC1	97	103	i	9	0.27
Cc1ccc(S(=O)(=O)N2CCN(CC(=O)N/N=C\c3ccc(O)c(O)c3)CC2)cc1	·	·	·	·	-1.4
Cc1ccc(-c2nnc(Nc3ccc4c(c3)OCO4)c3ccccc23)cc1S(=O)(=O)NC(C)C	46	49	i	91*	1.4
CNCCCOc1cccc(OC(C)C)c1	104	112	i	1	-0.29
CC(/C=C/C=C/c1ccccc1)=N/NC(=O)CNc1ccc(C)cc1	93	97	i	4	1.1
COc1ccc(-c2c[n+](CC(=O)OC3CC(C)CCC3C(C)C)c3n2CCC3)cc1 (stereo not given)	·	·	i	100*	1.1
O=C(c1cc2cccc([N+](=O)[O-])c2oc1=O)N1CCOCC1	·	·	·	·	-0.29
Cc1cc(Cl)ccc1OCCCC(=O)NC1CCN(C)CC1	93	97	i	-3	-0.37
O=c1c2ccccc2sn1-c1ccc(S(=O)(=O)N2CCCCC2)cc1	·	·	i	4	-1.2
CCS(=O)(=O)Nc1ccccc1C(N)=O	·	·	i	-1	0.94
NC(=O)c1ccc(NC(=O)COC(=O)/C=C/c2cn(-c3ccccc3)nc2-c2cccnc2)cc1	90	90	i	51*	2.2
Cc1cccc(N2CCN(C(c3cccs3)c3nnnn3C(C)(C)C)CC2)c1C (stereo not given)	58	49	i	76*	-0.42
Fc1ccccc1OCCCCCCN1CCCC1	47	58	i	98*	0.66
O=C1CN(c2nc(-c3cccs3)nc3sc4c(c23)CCCC4)CCN1	·	·	+	76*	0.43
CC(=O)NC(NC(=S)Nc1ccc(N=Nc2ccccc2)cc1)C(Cl)(Cl)Cl (stereo not given)	25	21	i	64*	-0.17
OC(COc1ccc2ccccc2c1)CN1CCCC1 (stereo not given)	93	98	i	74*	-0.6
COc1ccc(OC)c(/C=N/NC(=O)c2ccc(N(C)S(=O)(=O)c3ccccc3)cc2)c1	·	·	i	99*	-0.28
O=C(O)CSc1nnc(-c2cccc(S(=O)(=O)N3CCOCC3)c2)n1-c1cccc(Cl)c1	·	·	·	·	0.098
SMILES	bCat KO growth	PTEN del growth	Autophagy mod	Lmaj promast	Dynein cargo inh
COC(=O)C1C(=O)NC(SC)=C(C#N)C1c1ccccc1F (stereo not given)	97	93	i	82*	0.18
COc1ccccc1NS(=O)(=O)c1ccc(N/N=C/C=C/c2ccccc2[N+](=O)[O-])c([N+](=O)[O-])c1	·	·	i	50*	1.4
OCCCCNCc1ccc(OCc2ccccc2Cl)cc1	71	70	i	97*	-0.49
CCNC(=S)NC1CC2CCCC(C1)N2Cc1ccco1 (stereo not given)	108	100	i	-5	0.079
O=C(c1ccc(Cl)nc1)N1CCN(C/C=C/c2ccccc2)CC1	·	·	i	2	-0.43
CCc1ccc(NC(=O)C(C)OC(=O)C2CCC(=O)N2)cc1 (stereo not given)	·	·	i	-8	-0.81
CSc1nnnn1-c1c(C)cccc1C	·	·	·	·	-0.84
CCOC(=O)C(Cc1ccc(NC(=O)/C(=C\c2ccccc2)NC(=O)c2ccccc2)cc1)N1C(=O)c2ccccc2C1=O (stereo not given)	71	67	i	-3	0.66
Cc1ccc(NC(=S)NCC2CCN(C(C)c3ccccc3)C2)cc1 (stereo not given)	·	·	i	78*	-0.14
Cc1nn2c(nc(N3CCCCC3)c3ccccc32)c1C=O	75	73	i	53*	0.8
Cc1nc2c(-c3ccccc3)c[nH]n2c(=O)c1Cc1ccccc1	·	·	i	59*	0.14
O=C(CSc1nc(-c2ccc(F)cc2)cs1)N1CCc2ccccc21	111	110	i	-5	0.39
COc1ccc2nc(NC(=O)c3cc(S(=O)(=O)N4CCOCC4)ccc3C)sc2c1	74	86	i	56*	0.77
CC1Cc2ccccc2N1CC(=O)NC(=O)NCc1ccccc1 (stereo not given)	·	·	i	63*	-0.26
Cc1nc(N/C(N)=N/S(=O)(=O)c2ccc([N+](=O)[O-])cc2)nc2ccccc12	84	82	i	54*	-0.57
Clc1ccccc1N=C1NN=C(c2cccs2)CS1	·	·	i	21	-0.18
Cc1ccccc1OCCn1cc(C(=S)N2CCN(C)CC2)c2ccccc21	·	·	i	79*	0.23
C=CCn1c(C)cc(C(=O)COC(=O)c2ccc3c(c2)NC(=O)CS3)c1C	72	64	i	-1	0.71
CC1(C)CC(=O)C(CC2=C(O)CC(C)(C)CC2=O)=C(O)C1	95	95	+	-2	0.71
CC(=O)Nc1ccc(OCC(O)Cn2c3ccccc3c3ccccc32)c(C)c1 (stereo not given)	42	35	i	75*	0.21
CCN1CCN(c2cc(C)c3cc(NC(=S)N4CC(C)CC(C)C4)ccc3n2)CC1 (stereo not given)	·	·	i	100*	-0.63
COc1ccc(NC(=O)CSc2nc(N)c(NC(=O)c3cccs3)c(=O)[nH]2)cc1	·	·	·	·	0.27
Cc1c(C)n(CCc2c[nH]c3ccccc23)ccc1=O	·	·	i	-5	-1.3
Cc1ccc(Cc2cc(-c3ccc(F)cc3)n[nH]c2=O)cc1	·	·	·	·	0.31
CCC(C)NC(=O)CSC1=Nc2ccccc2C2=NC(CC(=O)NCc3ccccc3)C(=O)N12 (stereo not given)	94	95	i	37	0.0076
CCN(CC)C(=O)CN(c1ccc(Cl)cc1)S(=O)(=O)c1ccccc1	93	87	i	90*	1.9
Cc1c(C(=O)O)oc2ccc(S(=O)(=O)NC3CCCCCCC3)cc12	94	99	i	-9	0.024
CC(C)(C)S(=O)(=O)c1cnc2c(-c3ccc(Cl)cc3)cnn2c1N	2.6*	1.7*	i	10	0.097
O=C(c1ccccc1)N1CCN(CC#Cc2ccccc2)CC1	100	94	i	-6	-0.65
